Measured values from different studies.
Compare with care: the assays were run in different laboratories.
Target: cGMP-dependent protein kinase 2 (PRKG2, Homo sapiens, UniProt Q13237)
One construct used (Q13237 1-762): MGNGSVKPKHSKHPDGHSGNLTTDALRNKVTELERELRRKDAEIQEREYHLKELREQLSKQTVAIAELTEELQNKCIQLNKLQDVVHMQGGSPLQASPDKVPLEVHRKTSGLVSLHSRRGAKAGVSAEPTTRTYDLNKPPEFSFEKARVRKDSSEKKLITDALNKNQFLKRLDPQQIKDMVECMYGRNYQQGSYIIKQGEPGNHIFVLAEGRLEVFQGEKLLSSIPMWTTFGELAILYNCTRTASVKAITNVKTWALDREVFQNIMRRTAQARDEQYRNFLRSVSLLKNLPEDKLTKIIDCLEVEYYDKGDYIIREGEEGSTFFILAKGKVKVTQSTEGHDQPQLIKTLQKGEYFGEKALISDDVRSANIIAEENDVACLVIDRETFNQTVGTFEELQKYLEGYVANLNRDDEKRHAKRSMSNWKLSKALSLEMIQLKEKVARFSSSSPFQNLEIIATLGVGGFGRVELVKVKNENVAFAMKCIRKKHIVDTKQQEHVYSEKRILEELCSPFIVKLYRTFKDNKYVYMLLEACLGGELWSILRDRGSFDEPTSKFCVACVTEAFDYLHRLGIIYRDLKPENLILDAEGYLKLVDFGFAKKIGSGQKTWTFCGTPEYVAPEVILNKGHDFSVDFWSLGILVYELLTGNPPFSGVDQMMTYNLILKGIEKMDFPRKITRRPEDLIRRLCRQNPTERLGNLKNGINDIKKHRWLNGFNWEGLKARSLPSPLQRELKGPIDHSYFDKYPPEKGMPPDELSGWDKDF

Nc1ncnc2occ(-c3ccc(NC(=O)Nc4cc(C(F)(F)F)ccc4F)cc3)c12
remaining signal (cell-free assay; inhibitor; 20 µM): 76%

CN(C)c1ncnc(-c2ccc3nc(Nc4cc(CN5CCN(C(=O)CC(F)(F)F)CC5)ccn4)[nH]c3c2)c1Cl
remaining binding (cell-free assay; competition with immobilised ligand; 1 µM): 40%

O=C(Nc1cnn(-c2csc(C(=O)NC3COC3)c2)c1)Nc1ccccc1Cl
remaining activity (enzyme activity; inhibitor; 5 µM): 101%

O=C(NCCCC1CCCCC1)c1ccc(CNC(=O)c2cnn(-c3ccccc3)c2C(F)(F)F)cc1
remaining binding (cell-free assay; competition with immobilised ligand; 0.1 µM): 89%

CC(C)(C)c1nc(-c2cccc(NS(=O)(=O)c3c(F)cccc3F)c2F)c(-c2ccnc(N)n2)s1
remaining activity (enzyme activity; inhibitor; radiometric; 1 µM): 102%

COc1cc(Cl)c(C(=O)N[C@@H](CN[C@H]2CC[C@@H](N)CC2)Cc2ccc(C#N)cc2)cc1-c1ccc(CN[C@H](C)c2ccc(C)cc2)o1
remaining activity (enzyme activity; inhibitor; 1 µM): 98%

CC1=C(C#N)[C@@H](c2ccc3[nH]nc(C)c3c2)C(C#N)=C(c2ccc(Cl)cc2)N1
remaining binding (cell-free assay; competition with immobilised ligand; 1 µM): 100%

Cn1cncc1C1=CN(c2ncnc3[nH]cnc23)CCS1
inhibition (enzyme activity; inhibitor; radiometric; 2 µM): 99.4%

CCCS(=O)(=O)Nc1ccc(F)c(C(=O)c2c[nH]c3ncc(-c4ccc(Cl)cc4)cc23)c1F
inhibition (enzyme activity; inhibitor; 1 µM): < 10%

COc1cc2ncnc(Nc3ccc(Oc4ccccc4)c(C)c3C)c2cc1OC
inhibition (enzyme activity; inhibitor; 1 µM): 2%

Cc1ccc(C(=O)NCc2ccsc2)cc1C#Cc1cn(C(C)C)c2ncnc(N)c12
activity vs control (enzyme activity; inhibitor; 1 µM): 112%

O=C1Nc2ccc(Cl)cc2C1=Cc1cc(Cl)c(O)c(Cl)c1
remaining signal (cell-free assay; 0.5 µM): 97%

CC(C)(O)[C@H]1CC[C@H](Nc2ccc3ncc(-c4cccc(C(F)(F)F)c4)n3n2)CC1
remaining activity (enzyme activity; inhibitor; 1 µM): 93.7%

N#CCCc1ccc2c(c1)-c1[nH]c3ccc([N+](=O)[O-])cc3c1CC(=O)N2
remaining signal (cell-free assay; 0.5 µM): 93.9%

Cn1cnc(Br)c1C1=CN(c2ncnc3[nH]cnc23)CCS1
inhibition (enzyme activity; inhibitor; radiometric; 2 µM): 91.7%

O=C(Nc1cccnn1)N1CCC(=Cc2cccc(Oc3ccc(C(F)(F)F)cn3)c2)CC1
remaining binding (cell-free assay; competition with immobilised ligand; 1 µM): 100%

CN(C)C1CCN(CC#Cc2nn(C3CCCC3)c3nc(NCc4ccccc4)ncc23)C1 (stereo not shown)
inhibition (enzyme activity; inhibitor; FRET; 10 µM): 5%

C#Cc1cccc(Nc2ncnc3cc(OCCOC)c(OCCOC)cc23)c1
remaining signal (cell-free assay; 0.5 µM): 107%

CSc1cccnc1N1CCN(Cc2nc3ccccc3[nH]2)CC1
remaining binding (cell-free assay; competition with immobilised ligand; 1 µM): 94%
